{"source": "paper PMC3581696", "about": "(The Journal of General Physiology, 2013)", "key": {"[1]": {"test": "Solubility limit in recording / aqueous solutions", "type": "physicochemical", "settings": "recording solutions, aqueous buffer"}, "[2]": {"target": "T1, Y699A mutant CNBHD from mEAG1 (Mus musculus, UniProt Q60603, Y699A)", "T1 sequence (Q60603 552-724 Y699A)": "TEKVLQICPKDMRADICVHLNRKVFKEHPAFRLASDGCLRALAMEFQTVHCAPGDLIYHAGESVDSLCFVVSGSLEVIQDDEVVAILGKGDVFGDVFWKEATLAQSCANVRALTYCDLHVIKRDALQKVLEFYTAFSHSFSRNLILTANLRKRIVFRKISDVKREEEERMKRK", "test": "Fisetin fluorescence anisotropy binding assay, Y699A CNBHD", "settings": "Kd (apparent affinity), 5 µM fisetin, fit with Eq. 7"}, "[3]": {"target": "T2, purified C-linker/CNBHD of mEAG1 channels (Mus musculus, UniProt Q60603)", "T2 sequence (Q60603 505-702)": "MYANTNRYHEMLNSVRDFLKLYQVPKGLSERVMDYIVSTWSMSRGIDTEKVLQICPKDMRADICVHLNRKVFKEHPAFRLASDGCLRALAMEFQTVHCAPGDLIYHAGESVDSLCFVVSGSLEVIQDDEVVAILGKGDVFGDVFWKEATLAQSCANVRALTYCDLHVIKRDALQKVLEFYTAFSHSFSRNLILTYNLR", "test": "Tryptophan-to-flavonoid FRET binding assay", "settings": "100 µM flavonoid; 4 µM protein"}, "[4]": {"target": "T3, mEAG1 Y699A channels (Mus musculus, UniProt Q60603, Y699A)", "T3 sequence (Q60603 1-989 Y699A)": "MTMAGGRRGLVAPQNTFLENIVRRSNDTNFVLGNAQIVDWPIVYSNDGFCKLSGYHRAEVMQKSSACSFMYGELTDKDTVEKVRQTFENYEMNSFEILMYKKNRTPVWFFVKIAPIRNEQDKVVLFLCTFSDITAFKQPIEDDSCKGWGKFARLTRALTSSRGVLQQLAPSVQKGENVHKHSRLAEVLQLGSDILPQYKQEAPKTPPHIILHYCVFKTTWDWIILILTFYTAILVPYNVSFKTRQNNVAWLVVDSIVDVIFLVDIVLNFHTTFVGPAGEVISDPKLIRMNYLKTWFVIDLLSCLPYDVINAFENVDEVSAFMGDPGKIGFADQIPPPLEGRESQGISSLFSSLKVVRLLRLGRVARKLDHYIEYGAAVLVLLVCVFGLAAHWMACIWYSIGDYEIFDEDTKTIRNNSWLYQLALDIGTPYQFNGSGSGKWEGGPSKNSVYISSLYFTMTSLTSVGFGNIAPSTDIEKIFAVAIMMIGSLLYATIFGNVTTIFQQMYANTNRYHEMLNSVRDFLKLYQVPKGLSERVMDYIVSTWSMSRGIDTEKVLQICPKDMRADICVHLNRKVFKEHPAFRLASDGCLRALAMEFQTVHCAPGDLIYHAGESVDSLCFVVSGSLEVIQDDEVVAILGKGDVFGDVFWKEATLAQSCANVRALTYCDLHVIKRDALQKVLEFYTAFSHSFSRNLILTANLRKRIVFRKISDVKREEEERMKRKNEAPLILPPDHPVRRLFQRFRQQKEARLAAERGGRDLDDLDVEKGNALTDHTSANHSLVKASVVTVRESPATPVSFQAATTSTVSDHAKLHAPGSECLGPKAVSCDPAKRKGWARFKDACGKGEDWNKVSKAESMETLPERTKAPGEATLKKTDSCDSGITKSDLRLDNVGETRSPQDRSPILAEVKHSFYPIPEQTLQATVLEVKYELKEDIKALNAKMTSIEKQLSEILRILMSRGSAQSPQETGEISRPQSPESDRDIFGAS", "test": "Inside-out patch-clamp of intrinsic ligand mutant channels", "type": "cell-based", "summary_of_the_method": "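mEAG1 mutant cRNA was injected into defolliculated Xenopus oocytes, and the vitelline membrane was removed. Inside-out patches were bathed in symmetric 130 mM KCl, 10 mM HEPES, 0.2 mM EDTA, pH 7.2, holding at −100 mV. Steps of 0.1 s from −140 to +50 mV (10-mV increments) were followed by −120 mV tails, without or with 30 µM flavonoid. Peak tails were normalized and Boltzmann-fitted. Deactivation time constant came from single-exponential fits of the −120 mV tail after +50 mV; two-tailed t test.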"}, "[5]": {"target": "T4, wild-type CNBHD from mEAG1 (Mus musculus, UniProt Q60603)", "T4 sequence (Q60603 552-724)": "T1 sequence (Q60603 552-724 Y699A) with A148Y", "test": "Fisetin fluorescence anisotropy binding assay, wild-type CNBHD", "settings": "Kd (apparent affinity), 5 µM fisetin, fit with Eq. 7"}}, "note": "Substitutions are numbered along the chain they refer to. Several values for one entry are separate records, joined by “and”; a condition that tells them apart may be missing. Identical values can stand only once.", "data": [{"smiles": "O=c1c(O)c(-c2ccc(O)c(O)c2)oc2cc(O)ccc12", "note": "[Fisetin, 2-(3,4-dihydroxyphenyl)-3,7-dihydroxychromen-4-one]", "values": [{"measurement": "solubility", "setting": "[1]", "result": "≤ 150", "unit": "µM"}, {"measurement": "Kd", "setting": "[2]", "result": "30 µM and ≥ 30 µM"}, {"measurement": "decrease of peak fluorescence intensity of the C-linker/CNBHD at 341 nm", "setting": "[3]", "result": 27, "unit": "%"}, {"measurement": "potentiation of mEAG1 Y699A channels", "setting": "[4]; 30 µM fisetin", "result": "did not potentiate"}, {"measurement": "time constant of deactivation", "setting": "[4]; with 30 µM fisetin, at −120 mV, 5.0 ± 0.4 ms without, n = 10, P = 0.06", "result": "6.4 ± 0.6", "unit": "ms"}, {"measurement": "V1/2 of the conductance–voltage relationship", "setting": "[4]; with 30 µM fisetin, −54.9 ± 3.5 mV without, n = 10, P = 0.65", "result": "−57.2 ± 3.6", "unit": "mV"}, {"measurement": "Kd", "setting": "[5]", "result": "111 µM and ≥ 111 µM"}]}]}
